Test results as given in paper PMC4678411 (Journal of Medicinal Chemistry, 2015).
Values after ≈ are worked out from the molar mass of the structure shown.

Experiments:
[1] = clinical trials, patients; cited from earlier work
[2] = Aqueous solubility determination; type: physicochemical; settings: pH 7.4
In short: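 About 5 mg excess solid in Tris buffer pH 7.4, in triplicate. Sonicated, vortexed, then shaken at 100 shakes/min at 25 °C for 24 h. Solid removed by centrifugation and filtration; filtrate diluted. Quantified by HPLC on a C18 column with photodiode-array detection, using an acetonitrile (10–70%)/10 mM sodium phosphate pH 7 gradient over 20 min.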

[3] = tested on: A2780 human ovarian cancer cell line; assay: Efficacy study in a mouse model of human ovarian cancer; type: in vivo, female athymic nude mice
In short: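 A2780 cells (RPMI 1640/10% FBS, mycoplasma-negative) implanted s.c. at 2.5 × 10^6 in 50% Matrigel into female athymic nude mice aged 7–9 weeks. Randomized at mean 188 mm3, 10 per group. Daily IP or oral-gavage doses of 0.1–1.2 mg/kg in USP saline for 30 days. Controls were vehicle and carboplatin 60 mg/kg twice weekly. Tumor volume (L × W²/2), survival and clinical signs tracked.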

[4] = tested on: alkaline phosphatase from bovine intestinal mucosa; settings: no enzyme; cited from earlier work
[5] = Chemical hydrolysis stability study at 40-70 °C with Arrhenius extrapolation; type: physicochemical; settings: for extrapolated pseudo-first-order rate constant (kobsd) for hydrolysis: extrapolated from Arrhenius plot; for pseudo-first-order rate constant (kobsd) of hydrolysis: pH 7.4; for half-life: pH 7.4, calculated half-life (t1/2) of hydrolysis
In short: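 Test compound dissolved in Sodium Chloride Injection USP at 20.0 mg/100 mL ("high") or 3.00 mg/100 mL ("low"). Flame-sealed in sterilized ampules and held at 70, 60, 50 or 40 °C, sampled at intervals over hours (70, 60 °C) or days (50, 40 °C). Analysed by HPLC. Ea came from an Arrhenius plot, which was extrapolated to give kobsd, t1/2 and t90 at 25 and 4 °C.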

[6] = tested on: HT-29 human colon adenocarcinoma cell line; assay: Efficacy study in a mouse model of human colon adenocarcinoma; type: in vivo, female athymic nude mice; settings: for test-article related deaths: 0.9 mg/kg IP, ten mice
In short: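 Female athymic nude mice aged 7–9 weeks, acclimated ≥7 days. Implanted s.c. in the right flank with 1.74 × 10^6 mycoplasma-negative HT-29 cells in 50% Matrigel/medium. Randomized at mean 110 mm3, 10 per group. Dosed IP in USP saline (0.2 mL) by group-mean body weight, daily or intermittently, for 28 days. Caliper volume (L × W²/2) measured ≥twice weekly, plus necropsy tumor weight, survival, body weight and clinical signs.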

## CC(C)[C@]12O[C@H]1[C@@H]1O[C@]13[C@]1(O[C@H]1C[C@H]1C4=C(CC[C@@]13C)C(=O)OC4)[C@@H]2OC(=O)CCC(=O)O [omtriptolide, triptolide succinate]
[1]
  cleavage of the prodrug moiety: slow and incomplete

## CC(C)[C@]12O[C@H]1[C@@H]1O[C@]13[C@]1(O[C@H]1C[C@H]1C4=C(CC[C@@]13C)C(=O)OC4)[C@@H]2OCOP(=O)([O-])[O-].[Na+].[Na+] [Compound 4, Sodium (((5bS,6aS,7aR,8R,8aS,9aS,9bS,10aS,10bS)-8a-Isopropyl-10b-methyl-3-oxo-1,2,3,5,5b,6,6a,8,8a,9a,9b,10b-dodecahydrotris(oxireno)[2′,3′:4b,5;2″,3″:6,7;2‴,3‴:8a,9]phenanthro[1,2-c]furan-8-yl)oxy)methyl Phosphate]
[2]
  solubility enhancement by prodrug formation versus triptolide: 3600 times
[3]; intraperitoneal injection, daily doses of 0.6 or 0.9 mg/kg (data not shown)
  efficacy and tolerability: effective and well tolerated
[3]; oral gavage, daily doses of 0.6 or 0.9 mg/kg, slightly higher rates of morbidity and mortality
  efficacy: effective
[4]
  stability in a similar assay in the absence of alkaline phosphatase: stable for 1 h
[5]; 4 °C
  extrapolated pseudo-first-order rate constant (kobsd) for hydrolysis: 6.5 × 10^–6 h^–1
  half-life: 4460 days
[5]; 25 °C
  extrapolated pseudo-first-order rate constant (kobsd) for hydrolysis: 8.6 × 10^–5 h^–1
  half-life: 336 days
[5]; 40 °C
  pseudo-first-order rate constant (kobsd) of hydrolysis: 0.000494 h^–1
[5]; 50 °C
  pseudo-first-order rate constant (kobsd) of hydrolysis: 0.001052 h^–1
[5]; 60 °C
  pseudo-first-order rate constant (kobsd) of hydrolysis: 0.002482 h^–1
[5]; 70 °C
  pseudo-first-order rate constant (kobsd) of hydrolysis: 0.008659 h^–1
[5]; from Arrhenius plot, pH 7.4, 40-70 °C
  activation energy (Ea) of hydrolysis: 15.2 kcal/mol
[6]; 0.9 mg/kg IP daily for 2 weeks followed by 3×/week
  mice that survived until the end of the study: 9/10
[6]; 0.9 mg/kg IP daily for 4 weeks
  mice that survived until the end of the study: 7/10
[6]; 0.9 mg/kg IP daily for 4 weeks or daily for 2 weeks followed by 3×/week
  tumor status of all mice surviving until the end of the study: tumor free
[6]; 0.9 mg/kg IP less frequently than daily or with a break from daily dosing
  effect on xenograft tumors, intermittent regimens: effective
[6]; QD for 2 weeks group
  test-article related deaths: 1
[6]; QD for 2 weeks then 3×/week group
  test-article related deaths: 1
[6]; QD for 4 weeks group
  test-article related deaths: 3
[6]; IP, 0.1-0.9 mg/kg, all regimens
  tolerability: generally well tolerated
[6]; administered daily IP, dose levels from 0.3 to 0.9 mg/kg, 28 days
  effect on xenograft tumors: effective in reducing or eliminating xenograft tumors

## CC(C)[C@]12O[C@H]1[C@@H]1O[C@]13[C@]1(O[C@H]1C[C@H]1C4=C(CC[C@@]13C)C(=O)OC4)[C@@H]2O [triptolide, Triptolide, reference compound]
[2]; Tris buffer
  solubility at 24 h: 17 µg/mL (≈ 47.2 µM)
